# Screening data from PubChem BioAssay.
# MrgX1 allo act: allosterically activates human MrgX1 receptor signaling; MrgX1-HEK293, Fluo-4 calcium flux, FDSS; hits give high values; 310,000 tested, 0.63% active; B-score at 10 µM; Q96LB2;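 active = plate-corrected calcium response at least 3 library SD above typical, normal starting fluorescence, not activating the receptor alone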;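 also: compound read alongside a low EC10 to EC30 dose of BAM8-22 agonist; peak minus trough fluorescence over baseline measured at the second addition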
# Target sequence (Q96LB2 whole entry, looked up): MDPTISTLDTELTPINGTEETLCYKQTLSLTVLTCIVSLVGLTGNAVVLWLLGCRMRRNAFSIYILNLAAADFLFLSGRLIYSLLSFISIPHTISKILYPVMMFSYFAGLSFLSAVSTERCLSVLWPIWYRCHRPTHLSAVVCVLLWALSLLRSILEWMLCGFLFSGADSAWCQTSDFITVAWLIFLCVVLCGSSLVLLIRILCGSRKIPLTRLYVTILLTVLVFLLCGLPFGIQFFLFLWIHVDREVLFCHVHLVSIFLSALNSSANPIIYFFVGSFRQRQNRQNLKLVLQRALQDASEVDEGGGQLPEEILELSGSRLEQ
# RGS4 pot: potentiators or activators of RGS4; AID 463111; HEK293 M3R/inducible RGS4, carbachol calcium flux Fluo4; hits give low values; 310,000 tested, 0.92% active; B-score at 10 µM;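 active = B-score of the integrated calcium signal more than 4 SD below the library mean, with starting fluorescence not abnormally high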;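 also: negative B-score means reduced calcium response which marks RGS4 activation or potentiation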
#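 Also added: carbachol at ECmax as muscarinic agonist stimulus; Assay system: HEK293 cells with stable M3R and inducible RGS4; Timing: overnight RGS4 induction, 30 min dye load 37 °C, 20 min compound RT; Measured by: Fluo4-AM (2 µM) calcium-flux fluorescence, kinetic read.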
# MrgX1 agonist: agonists of human MrgX1 receptor. Q96LB2. MrgX1-HEK293 cells, Fluo-4 calcium fluorescence, agonist mode; hits give high values. B-score at 10 µM. 310,000 tested, 0.44% active. AID 588627;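 active = calcium response B-score plate-corrected fluorescence ratio at least 3 library SD, with starting fluorescence B-score inside 5 SD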
#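 Test system: HEK293 cells stably expressing human MrgX1 receptor; Input: fifteen thousand cells per well; Dosing: compound delivered in addition one of three; Schedule: overnight seeding, then 1 h dark dye loading; Technique: Fluo-4 NW calcium fluorescence; Measure: B-scored fluorescence response ratio; Controls: positive and negative controls per plate.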
# RGS4 block: inhibitors of human RGS4 | 310,000 tested, 0.45% active | HEK293 M3R/RGS4 inducible, Fluo-4 calcium flux; hits give high values; triggered by carbachol at its EC20 | P49798 | B-score at 10 µM;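 active = B-score, a plate-corrected calcium signal, over three deviations above library mean, with baseline fluorescence within five deviations of library mean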;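 also: RGS4 expression induced by doxycycline in cells with stable M3 receptor; B-score is computed from the integrated fluorescence ratio over baseline after carbachol; higher B-score means a larger calcium signal and so more RGS4 inhibition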
# Target sequence (P49798 whole entry, looked up): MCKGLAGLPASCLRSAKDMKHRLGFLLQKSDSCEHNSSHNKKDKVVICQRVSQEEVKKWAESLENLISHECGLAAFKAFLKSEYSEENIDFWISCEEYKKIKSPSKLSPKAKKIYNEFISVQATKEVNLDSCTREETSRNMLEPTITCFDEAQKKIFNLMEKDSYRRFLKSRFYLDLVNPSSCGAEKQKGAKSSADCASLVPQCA
# MrgX1 antagonist: antagonists of human MrgX1 receptor; Q96LB2; AID 588676; MRGX1-HEK293 calcium flux, Fluo-4, BAM8-22 antagonism; hits give low values; 310,000 tested, 1.3% active; B-score at 10 µM;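 active = calcium-response B-score plate-corrected more than 3 library SD below zero, starting fluorescence within 5 deviations, no agonist response on first addition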;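 also: peak minus trough fluorescence over baseline after final BAM8-22 challenge near maximal dose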
# MrgX1 allo conf: reconfirmed allosteric activator of human MrgX1 receptor | MrgX1-HEK293, Fluo-4 calcium fluorescence, FDSS | activation (ratio percentage), % at 10 µM | shares compounds with MrgX1 allo act | 1,200 tested, 13% active;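 active = ratio at least 3 SD above the weak peptide control, stable starting fluorescence, no direct agonism earlier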;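 also: compound followed by low BAM8-22 agonist challenge near EC20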
# HEK293 Ca flux: counter-screen for MrgX1 antagonists: effect in parental HEK293 cells; shares compounds with MrgX1 antagonist; Fluo-4 calcium fluorescence, FDSS; fluorescence ratio F(max-min)/F0 at 10 µM; 4,000 tested, 2% active;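 active = duplicate-averaged calcium fluorescence ratio at least three times the standard deviation of buffer wells, a nonspecific response in parental cells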
# HEK293 Ca counter: MrgX1 allosteric activator counter-screen hit in parental HEK293 cells. fluorescence ratio F(max-min)/F0 at 10 µM. shares compounds with MrgX1 antagonist. parental HEK293 calcium flux, Fluo-4 fluorescence ratio; hits give high values. 4,000 tested, 0.4% active;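 active = calcium fluorescence ratio, averaged over duplicates, at least 3 SD of the buffer-well ratio, meaning a nonspecific response in receptor-free cells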;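 also: untransfected parental HEK293 lacking MrgX1 used as counterscreen for MrgX1 allosteric activators; fluorescence change taken during the second addition on a kinetic imager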
# HEK293 Ca cntr2: activity in parental HEK293 cells lacking MrgX1 receptor; Fluo-4 calcium fluorescence (FDSS); hits give high values; 4,000 tested, 8.7% active; fluorescence ratio F(max-min)/F0 at 10 µM; shares compounds with MrgX1 antagonist; AID 624115;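 active = calcium fluorescence ratio at least three times the spread of buffer wells, meaning a non-specific response in parental cells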
# Starred values were filed as active, the others as inactive; i = inactive; · = no result shown. A selection: hits, their analogues and other compounds. The true share with any hit is near 3.5%.
SMILES,MrgX1 allo act,RGS4 pot,MrgX1 agonist,RGS4 block,MrgX1 antagonist,MrgX1 allo conf,HEK293 Ca flux,HEK293 Ca counter,HEK293 Ca cntr2
CCc1[nH]nc(C(=O)NC2CCCc3c2cnn3-c2cc(C)cc(C)c2)c1C (stereo not drawn),i,i,i,i,i,·,·,·,·
Cc1ccc(Nc2ncnc3sccc23)c(C)c1,7.98*,i,i,i,i,i,i,i,i
CCN1C(=O)CSC1=NC1C2CC3CC(C2)CC1C3 (stereo not drawn),13.7*,i,i,i,i,i,i,i,i
Cc1cccc(C)c1NC(=O)CN(C)S(=O)(=O)c1ccc(-c2ccc(=O)[nH]n2)s1,i,i,i,i,i,·,·,·,·
CC1(C)CC(=O)c2sc(NS(=O)(=O)c3ccccc3)nc2C1,12.9*,i,i,i,i,i,i,i,i
COCC1CCCN(Cc2nc(C(c3ccccc3)c3ccccc3)no2)C1 (stereo not drawn),13.9*,i,i,i,i,10.3%*,i,i,i
O=C(Nc1nc(-c2cccs2)c(C(=O)C(F)(F)F)s1)c1ccco1,7.6*,i,i,i,i,i,i,i,i
Cc1ccc(C(C)C)c(OCCNC(=O)c2cncc(Br)c2)c1,i,i,i,i,i,·,·,·,·
COC(CNC(=O)CCc1c(C)nc2c(c(C)nn2-c2ccc(C)cc2)c1C)OC,i,i,i,i,i,·,·,·,·
Cc1ccc(C(=O)NCc2ccc3c(c2)OCO3)o1,i,i,i,i,i,·,·,·,·
CCC(C)NC(=O)CN1c2cccc3cccc(c23)S1(=O)=O (stereo not drawn),i,i,i,i,i,·,·,·,·
CCc1ccccc1NC(=O)C1CCN(S(C)(=O)=O)CC1,i,i,i,i,i,·,·,·,·
Cc1cc(C)cc(-c2nnc(SCc3ccc(C(=O)O)cc3)o2)c1,7.41*,i,i,i,i,i,i,i,i
COc1cccc(CNc2ccccn2)c1O,i,i,i,i,i,·,·,·,·
Cc1cc(OCCN2CCOCC2)ccc1C(C)C,i,i,i,i,i,·,·,·,·
Cc1cccc(S(=O)(=O)Nc2cccc3c2C(=O)c2ccccc2-3)c1,14.9*,i,i,i,i,i,i,i,46.8*
Cc1ccccc1Nc1nc(N)nc(CSc2nc3ccccc3s2)n1,8.81*,i,i,i,i,i,i,i,i
Cc1ccnc(NC(=O)c2ccc(Cl)s2)c1,8.48*,i,i,i,i,i,i,i,i
CC(NC(=O)Nc1ccc(Br)cc1)C(C)(C)C (stereo not drawn),7.83*,i,i,i,i,i,i,i,i
CC1CCCC(NS(=O)(=O)c2cc3c(cc2Cl)NC(=O)CO3)C1C (stereo not drawn),21.4*,i,i,i,i,i,i,i,i
CSc1nsc2nc(=O)c(/C=C3\C=Nc4ccccc43)c(N)n12,57.1*,i,i,i,i,15.1%*,i,i,i
COc1ccc(-c2nn(-c3ccccc3)cc2CO)cc1,9.97*,i,i,i,i,i,i,i,i
CCOCCCNCc1ccc(OCc2ccccc2Cl)cc1,i,i,i,i,i,·,·,·,·
Cc1cccc(N2C(=O)c3ccc(C(=O)Nc4ccccn4)cc3C2=O)c1,i,i,i,i,i,·,·,·,·
COc1ccccc1CNC(=O)c1oc2ccccc2c1C,6.66*,i,i,i,i,i,i,i,i
SMILES,MrgX1 allo act,RGS4 pot,MrgX1 agonist,RGS4 block,MrgX1 antagonist,MrgX1 allo conf,HEK293 Ca flux,HEK293 Ca counter,HEK293 Ca cntr2
CCC1(Cc2ccccc2)NC(=O)c2ccccc2O1 (stereo not drawn),12.4*,i,i,i,i,i,i,i,i
O=C(Cc1cccc(C(F)(F)F)c1)NCc1cccc(Cl)c1,i,i,i,i,i,·,·,·,·
COc1ccccc1CNC(=S)NCc1ccc(F)cc1,i,i,i,i,i,·,·,·,·
O=C(O)c1cc2cc(Oc3ccccc3)ccc2[nH]1,i,i,i,i,i,·,·,·,·
COc1ccc(-c2nnc(SCC(=O)c3ccc(C)o3)o2)cc1,·,i,·,i,·,·,·,·,·
CC(C)NC(=O)CN1CCC(c2nc3ccccc3[nH]2)CC1,i,i,i,i,i,·,·,·,·
Cc1ccc(Cc2c(C)nc3nc(SCC(=O)NCCCN4CCCCC4)nn3c2C)cc1,i,i,i,i,i,·,·,·,·
CC1CCC2(CC1)C(Nc1cccc(Cl)c1)=NC(=S)N2CC#N (stereo not drawn),8.34*,i,i,i,i,i,i,i,i
CCOC(=O)c1c(-c2ccc(C)cc2)csc1NC(=O)C1CCCO1 (stereo not drawn),12.7*,i,i,i,i,19.1%*,i,i,i
Oc1ccc(C=Nc2ccc(N3CCOCC3)cc2)c(O)c1,i,i,i,i,i,·,·,·,·
Cc1sc2ncnc(N3CCCC(C)C3)c2c1C (stereo not drawn),27.8*,i,i,i,i,24.9%*,i,i,i
O=C(CCN1CCc2ccccc2C1)Nc1ccc(F)c(F)c1,25.3*,i,i,i,i,i,i,i,i
Cc1ccc(CNC(=O)CN2C(=O)CSc3ccc(S(=O)(=O)N4CCCCC4)cc32)cc1,i,i,i,i,i,·,·,·,·
CCOc1ccc2[nH]cc(C(=O)NCc3ccccc3)c(=O)c2c1,i,i,i,i,i,·,·,·,·
Cc1n[nH]c(C)c1S(=O)(=O)N1CCc2ccccc2C1,8.39*,i,i,i,i,i,i,i,i
